Data set [1] is described as follows: Clearance in cynomolgus monkey at 1 to 2 mg/kg, iv. The data set is classed as ADME, organism-based, Macaca fascicularis. More on the design: dose 1-2 mg/kg, route intravenous. As to conditions: in vivo. In short, it runs like this: (§1)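 Male cynomolgus monkeys received a single i.v. dose of about 1–2 mg/kg in isotonic phosphate-mannitol vehicle, given as cassettes (typically n ≤ 8). Plasma was protein-precipitated with 0.5% formic acid in acetonitrile and peptide measured by reversed-phase HPLC. Parameters were fitted with mono- or biexponential models.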

Data set [2] in a line: Half life in cynomolgus monkey at 1 to 2 mg/kg, iv. It is filed as ADME, organism-based, Macaca fascicularis. Set-up: dose 1-2 mg/kg, route intravenous. As to conditions: in vivo. In short, it runs like this: as §1
Data set [3] has as its system Human immunodeficiency virus 1. Put plainly: Antiviral activity against HIV1 3B infected in human PBMCs by reverse transcriptase assay. The data set is classed as functional, organism-based. As to conditions: Human immunodeficiency virus 1, 3B. In short, it runs like this:
(§2)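 CD8-depleted activated PBMC targets infected at high MOI by spinoculation; infected cells incubated with uninfected targets at 2 × 10⁵ cells per well with serially diluted peptide for 9 days. Fresh compound added and samples taken every 2–3 days. Replication read by reverse transcriptase assay; IC50 from reduction in RT signal relative to infected untreated wells.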

For data set [4], the system named is Human immunodeficiency virus 1. Briefly: Antiviral activity against HIV1 098 isolate infected in human PBMCs by reverse transcriptase assay. It is filed as functional, organism-based. In short, it runs like this:
as §2

Data set [5] deals with Human immunodeficiency virus 1. Briefly: Antiviral activity against HIV1 098-T20 isolate infected in human PBMCs by reverse transcriptase assay. The data set is classed as functional, organism-based. In short, it runs like this:
as §2

Data set [6] concerns Human immunodeficiency virus 1. Briefly: Antiviral activity against HIV1 098-T1249 isolate infected in human PBMCs by reverse transcriptase assay. It is filed as functional, organism-based. In short, it runs like this: as §2
Data set [7] deals with Human immunodeficiency virus 1. Put plainly: Antiviral activity against HIV1 098-T651 isolate infected in human PBMCs by reverse transcriptase assay. It is filed as functional, organism-based. In outline:
as §2

The subject of data set [8] is Human immunodeficiency virus 1. Briefly: Binding affinity to HIV1 gp41 heptad repeat 1 region assessed as thermal stability of HR1/HR2 peptide bundle complex at 1 uM in presence of 8M urea.

≈ marks a conversion by molar mass, not a printed value.

Usually clearance stands for the rate of elimination divided by the concentration. A word on the half-life: it is the time needed for the level to fall by half in the phase considered. Broadly, the IC50 is the concentration that inhibits the measured activity by half. With `CC[C@H](C)[C@H](NC(=O)[C@H](CC(C)C)NC(=O)[C@H](CO)NC(=O)[C@H](Cc1cnc[nH]1)NC(=O)[C@H](NC(=O)[C@H](CC(C)C)NC(=O)[C@H](CO)NC(=O)[C@@H](NC(=O)[C@H](Cc1ccc(O)cc1)NC(=O)[C@H](CC(N)=O)NC(=O)[C@H](CC(N)=O)NC(=O)[C@@H](NC(=O)[C@H](CCC(=O)O)NC(=O)[C@H](CCCNC(=N)N)NC(=O)[C@H](CC(=O)O)NC(=O)[C@H](Cc1c[nH]c2ccccc12)NC(=O)[C@H](CCC(=O)O)NC(=O)[C@H](CCSC)NC(=O)[C@H](Cc1c[nH]c2ccccc12)NC(=O)[C@@H](NC(=O)[C@@H](N)CCSC)[C@@H](C)O)[C@@H](C)CC)[C@@H](C)O)[C@@H](C)CC)C(=O)N[C@@H](CCC(=O)O)C(=O)N[C@@H](CCC(=O)O)C(=O)N[C@@H](CO)C(=O)N[C@@H](CCC(N)=O)C(=O)N[C@@H](CC(N)=O)C(=O)N[C@@H](CCC(N)=O)C(=O)N[C@@H](CCC(N)=O)C(=O)N[C@@H](CCC(=O)O)C(=O)N[C@@H](CCCCN)C(=O)N[C@@H](CC(N)=O)C(=O)N[C@@H](CCC(=O)O)C(=O)N[C@@H](CCC(N)=O)C(=O)N[C@@H](CCC(=O)O)C(=O)N[C@@H](CC(C)C)C(=O)N[C@@H](CC(C)C)C(=O)O`, the clearance in data set [1] was 7.2 mL/min/kg. In data set [2], the half-life is 0.3 h. Further, the concentration for half-maximal inhibition (IC50) in data set [3] was 0.008 µg/mL (≈ 1.79 nM); in data set [4] it was 0.033 µg/mL (≈ 7.36 nM); in data set [5], 0.06 µg/mL (≈ 13.4 nM); in data set [6], 0.151 µg/mL (≈ 33.7 nM); in data set [7] it was 7.6 µg/mL (≈ 1700 nM). Further, the Tm in data set [8] was found to be 68 °C.
`CC[C@H](C)[C@H](NC(=O)[C@H](CC(C)C)NC(=O)[C@H](CO)NC(=O)[C@H](Cc1cnc[nH]1)NC(=O)[C@@H](NC(=O)[C@H](CC(C)C)NC(=O)[C@H](CO)NC(=O)[C@@H](NC(=O)[C@H](Cc1ccc(O)cc1)NC(=O)[C@H](CC(N)=O)NC(=O)[C@H](CC(N)=O)NC(=O)[C@@H](NC(=O)[C@H](CCC(=O)O)NC(=O)[C@H](CCCNC(=N)N)NC(=O)[C@H](CC(=O)O)NC(=O)[C@H](Cc1c[nH]c2ccccc12)NC(=O)[C@H](CCC(=O)O)NC(=O)[C@H](CCSC)NC(=O)[C@H](Cc1c[nH]c2ccccc12)NC(=O)[C@@H](NC(=O)[C@@H](N)CCSC)[C@@H](C)O)[C@@H](C)CC)[C@@H](C)O)[C@@H](C)CC)C(=O)N[C@@H](CCC(=O)O)C(=O)N[C@@H](CCC(=O)O)C(=O)N[C@@H](CO)C(=O)N[C@@H](CCC(N)=O)C(=O)N[C@@H](CC(N)=O)C(=O)N[C@@H](CCC(N)=O)C(=O)N[C@@H](CCC(N)=O)C(=O)N[C@@H](CCC(=O)O)C(=O)N[C@@H](CCCCN)C(=O)N[C@@H](CC(N)=O)C(=O)N[C@@H](CCC(=O)O)C(=O)N[C@@H](CCC(N)=O)C(=O)N[C@@H](CCC(=O)O)C(=O)N[C@@H](CC(C)C)C(=O)N[C@@H](CC(C)C)C(=O)N[C@@H](CCC(=O)O)C(=O)N[C@@H](CC(C)C)C(=O)O`: in data set [1], the clearance is 6.2 mL/min/kg. This compound had a half-life in data set [2] of 1.2 h. Moreover, the half-maximal inhibitory concentration (IC50) in data set [3] turned out to be 0.008 µg/mL (≈ 1.69 nM); in data set [4], 0.032 µg/mL (≈ 6.78 nM); in data set [5], 0.039 µg/mL (≈ 8.26 nM); in data set [6], 0.137 µg/mL (≈ 29 nM); in data set [7], 4.97 µg/mL (≈ 1050 nM). Moreover, the Tm in data set [8] came out at 74 °C.
Turning to `CC[C@H](C)[C@H](NC(=O)[C@H](C)NC(=O)[C@H](CCCNC(=N)N)NC(=O)[C@H](CC(=O)O)NC(=O)[C@H](Cc1c[nH]c2ccccc12)NC(=O)[C@H](C)NC(=O)[C@H](CCC(=O)O)NC(=O)[C@H](Cc1c[nH]c2ccccc12)NC(=O)[C@@H](NC(=O)[C@@H](N)[C@@H](C)O)[C@@H](C)O)C(=O)N[C@@H](C)C(=O)N[C@@H](CCC(=O)O)C(=O)N[C@@H](Cc1ccc(O)cc1)C(=O)N[C@@H](C)C(=O)N[C@@H](C)C(=O)N[C@@H](CCCNC(=N)N)C(=O)N[C@H](C(=O)N[C@@H](CCC(=O)O)C(=O)N[C@@H](C)C(=O)N[C@@H](CC(C)C)C(=O)N[C@H](C(=O)N[C@@H](CCCNC(=N)N)C(=O)N[C@@H](C)C(=O)N[C@@H](C)C(=O)N[C@@H](CCC(N)=O)C(=O)N[C@@H](CCC(=O)O)C(=O)N[C@@H](CCC(N)=O)C(=O)N[C@@H](CCC(N)=O)C(=O)N[C@@H](CCC(=O)O)C(=O)N[C@@H](CCCCN)C(=O)N[C@@H](CC(N)=O)C(=O)N[C@@H](CCC(=O)O)C(=O)N[C@@H](C)C(=O)N[C@@H](C)C(=O)N[C@@H](CC(C)C)C(=O)N[C@@H](CCCNC(=N)N)C(=O)N[C@@H](CCC(=O)O)C(=O)N[C@@H](CC(C)C)C(=O)O)[C@@H](C)CC)[C@@H](C)CC`, the clearance in data set [1] was 0.717 mL/min/kg. The half-life in data set [2] is 16.3 h. Also, the half-inhibitory concentration (IC50) amounted to 0.007 µg/mL (≈ 1.59 nM) in data set [3]; 0.018 µg/mL (≈ 4.08 nM) in data set [4]; 0.025 µg/mL (≈ 5.66 nM) in data set [5]; 0.015 µg/mL (≈ 3.4 nM) in data set [6]; 0.021 µg/mL (≈ 4.76 nM) in data set [7]. Besides, the Tm in data set [8] stood at 86 °C.
Take `CC[C@H](C)[C@H](NC(=O)[C@H](C)NC(=O)[C@H](CCCNC(=N)N)NC(=O)[C@H](CC(=O)O)NC(=O)[C@H](Cc1c[nH]c2ccccc12)NC(=O)[C@H](C)NC(=O)[C@H](CCC(=O)O)NC(=O)[C@H](Cc1c[nH]c2ccccc12)NC(=O)[C@@H](NC(=O)[C@@H](N)[C@@H](C)O)[C@@H](C)O)C(=O)N[C@@H](C)C(=O)N[C@@H](CCC(=O)O)C(=O)N[C@@H](Cc1ccc(O)cc1)C(=O)N[C@@H](C)C(=O)N[C@@H](C)C(=O)N[C@@H](CCCNC(=N)N)C(=O)N[C@H](C(=O)N[C@@H](CCC(=O)O)C(=O)N[C@@H](C)C(=O)N[C@@H](CC(C)C)C(=O)N[C@H](C(=O)N[C@@H](CCCNC(=N)N)C(=O)N[C@@H](C)C(=O)N[C@@H](CC(C)C)C(=O)N[C@@H](CCC(N)=O)C(=O)N[C@@H](CCC(=O)O)C(=O)N[C@@H](CC(C)C)C(=O)N[C@@H](CCC(N)=O)C(=O)N[C@@H](CCC(=O)O)C(=O)N[C@@H](CCCCN)C(=O)N[C@@H](CC(N)=O)C(=O)N[C@@H](CCC(N)=O)C(=O)N[C@@H](C)C(=O)N[C@H](C(=O)N[C@@H](CC(C)C)C(=O)N[C@@H](CCCNC(=N)N)C(=O)N[C@@H](CCC(=O)O)C(=O)N[C@@H](CC(C)C)C(=O)O)[C@@H](C)CC)[C@@H](C)CC)[C@@H](C)CC`: the Tm in data set [8] worked out at 84 °C.
In turn, “H-MTWEAWDRAIAEYAARIEALIRAAQEQQEKNEAALREL-OH” gave a clearance in data set [1] of 0.533 mL/min/kg. The half-life in data set [2] is 5.1 h. Moreover, the IC50 in data set [3] was found to be 0.007 µg/mL; in data set [4] it was 0.026 µg/mL; in data set [5], 0.033 µg/mL; in data set [6] it was 0.014 µg/mL; in data set [7], 0.021 µg/mL.
As for “H-MTWMAWDRAIANYAALIHALIEAAQNQQEKNEAALLEL-OH”, the IC50 in data set [3] is 0.061 µg/mL; in data set [4], 0.079 µg/mL; in data set [5], 0.079 µg/mL; in data set [6] it was 0.12 µg/mL; in data set [7], 0.25 µg/mL.
The compound “H-TTWEAWDRAIAEYAARIEALIRAAQEQQEKNEAILREL-OH” gave a clearance in data set [1] of 1.1 mL/min/kg. Also, the half-life in data set [2] was 3.4 h. For the same compound, the IC50 in data set [3] is 0.007 µg/mL; in data set [4] it was 0.021 µg/mL; in data set [5], 0.034 µg/mL; in data set [6], 0.024 µg/mL; in data set [7], 0.039 µg/mL.
Regarding “H-TTWEAWDRAIAEYAARIEALIRALQELQEKLEAILREL-OH”, the clearance in data set [1] is 0.05 mL/min/kg. The compound further showed a half-life in data set [2] of 35.4 h. Also, the IC50 in data set [3] is 3.16 µg/mL; in data set [4], greater than 20 µg/mL; in data set [5], greater than 20 µg/mL; in data set [6], greater than 20 µg/mL; in data set [7], greater than 20 µg/mL.
As for “H-TTWEAWDRAIAEYAARIEALIRALQELQEKNEAILREL-OH”, the clearance in data set [1] was 0.15 mL/min/kg. Also, in data set [2], the half-life is 9.6 h. Moreover, the IC50 in data set [3] is 0.065 µg/mL; in data set [4], 0.118 µg/mL; in data set [5], 0.154 µg/mL; in data set [6] it was 0.192 µg/mL; in data set [7], greater than 20 µg/mL.
In data set [1], “H-TTWEAWDRAIAEYAARIEALIRALQEQQEKNEAALREL-OH” gave a clearance of 0.167 mL/min/kg. For the same compound, in data set [2], the half-life is 15.2 h. Further, the 50% inhibitory concentration (IC50) in data set [3] is 0.011 µg/mL; in data set [4], 0.035 µg/mL; in data set [5] it was 0.028 µg/mL; in data set [6] it was 0.035 µg/mL; in data set [7], 0.05 µg/mL.
On to “H-TTWEEWDREINEYTSRIESLIRESQEQQEKNEQELREL-OH”, for which the IC50 in data set [3] was found to be 0.012 µg/mL; in data set [4], 0.021 µg/mL; in data set [5], 0.056 µg/mL; in data set [6], 0.037 µg/mL; in data set [7], 0.167 µg/mL. Besides, the Tm in data set [8] turned out to be 80 °C.

The record behind these values is ChEMBL document CHEMBL1147044, “Design of helical, oligomeric HIV-1 fusion inhibitor peptides with potent activity against enfuvirtide-resistant virus” (Proc Natl Acad Sci U S A, 2007).
